13 compounds from ChEMBL document CHEMBL1127086, “Syntheses and biological evaluations of 3'-deoxy-3'-C-branched-chain-substituted nucleosides” (1993) can be followed below.

In test [1] the test system is Thymidine kinase (Human herpesvirus 1). Description: Antiviral activity against thymidine kinase from Herpes simplex virus type-1 (KOS Strain) infected HeLa (Bu-25-TK-) cells at 500 uM concentration.
In a further test the test system is L1210. Description: Tested in vitro for anticancer activity against replication of murine leukemia L1210 cell line after 72 hr incubation. In kind it is functional. Conditions: Mus musculus, L1210, 72 h; read-out: ED50 (the source's name). The procedure, abridged:
(§1)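 Suspension cultures at 37 °C, 5% CO₂. L1210, P388 and S-180 were grown in Fisher's medium and CCRF-CEM in RPMI 1640, each with 10% horse serum. Exponentially growing cells at 2 × 10⁴ cells/mL were exposed to various concentrations and counted at 24, 48 and 72 h. ED₅₀ for 50% growth inhibition at 72 h was estimated from dose-response curves, ≥2 independent experiments.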

A short description of test [2]: Tested in vitro for anticancer activity against replication of murine Sarcoma 180 cell line after 72 h incubation. The test is classed as functional. The note with it: Mus musculus, 180, 72 h; read-out: ED50 (the source's name). The procedure, abridged:
as §1

In another test the test system is CCRF-CEM. In words: Tested in vitro for anticancer activity against replication of human CCRF-CEM lymphoblastic cell line after 72 hr incubation. The test is classed as functional. Conditions: read-out: ED50 (the source's name). The procedure, abridged: as §1
For test [3], the target named is T1, Thymidine kinase, cytosolic (Homo sapiens) (UniProt P04183).
T1 sequence (whole entry): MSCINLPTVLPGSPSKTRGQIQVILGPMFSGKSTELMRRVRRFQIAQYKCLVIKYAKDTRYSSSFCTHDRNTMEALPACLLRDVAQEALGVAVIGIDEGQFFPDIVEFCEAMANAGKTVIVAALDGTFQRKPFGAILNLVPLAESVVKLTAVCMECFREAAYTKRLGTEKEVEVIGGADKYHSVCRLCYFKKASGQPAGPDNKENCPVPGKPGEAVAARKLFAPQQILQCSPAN
Description: […] thymidine kinase activity from K562 mammalian cells at 500 uM concentration. The test is classed as cell-based.

Test [4] has as its system Thymidine kinase (Human herpesvirus 2). Description: Antiviral activity against thymidine kinase from Herpes simplex virus type-2 (333 Strain) infected HeLa (Bu-25-TK-) cells at 500 uM concentration.
For a further test, the system named is P388. Description: Tested in vitro for anticancer activity against replication of murine leukemia P388 cell line after 72 hr incubation. In kind it is functional. Conditions: Mus musculus, P388, 72 h; read-out: ED50 (the source's name). The method in brief: as §1
For test [5], the system named is MT2. Description: Antiviral activity against HIV-1(HTLV-III B) in MT-2 cells; Not active uM concentration. The test is classed as functional, cell-based. The note with it: Homo sapiens. The procedure, abridged:
(§2)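 MT-2 cells, 1 × 10⁴ per well in triplicate wells, infected with HIV-1 (HTLV-III) at MOI 0.5 TCID₅₀/cell, then given serial drug dilutions. MTT added after 7 days. Antiviral effect taken from A₅₇₀ of infected cells compared with A₅₇₀ of uninfected drug-free cells. Concentrations tested up to 100 μM.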

Test [6] deals with MT2. In words: Antiviral activity against HIV-1(HTLV-III B) in MT-2 cells at 100 uM; Not active up to 100 uM concentration. The test is classed as functional, cell-based. The note with it: Homo sapiens. The procedure, abridged: as §2

Calls of active or inactive are those of the source. The calls are words filed in the database; no cut-off is given here.

The term inhibition denotes the drop in the measured response relative to a control, in per cent. As for `Cc1cn([C@@H]2O[C@H](CO)[C@@H](CO)[C@@H]2O)c(=O)[nH]c1=O`, the inhibition in test [1] was 11.7%; in test [3] it was 0.7%; in test [4], 6.9%. In addition, the EC50 (with L1210; in test [2]; with CCRF-CEM; with P388) was over 100 µM throughout.

In the case of `Cc1cn([C@@H]2O[C@H](CO)[C@@H](CN)[C@@H]2O)c(=O)[nH]c1=O`, the EC50 (with L1210; in test [2]; in the test with CCRF-CEM; in the test with P388) was over 100 µM each time.

Turning to `Cc1cn([C@@H]2O[C@H](CO)[C@@H](CN)[C@H]2O)c(=O)[nH]c1=O`, the EC50 (with L1210; in [2]; in the test with CCRF-CEM; in the test on P388) was over 100 µM each time.

`Cc1cn([C@H]2C[C@H](CN)[C@@H](CO)O2)c(=O)[nH]c1=O`: the EC50 (in the test on L1210; in test [2]; in the test on CCRF-CEM; with P388) was over 100 µM each time.

Take `Cc1cn([C@@H]2O[C@H](CO)[C@@H](CN=[N+]=[N-])[C@@H]2O)c(=O)[nH]c1=O`: the inhibition entry with MT2 [5] is “inactive”. For the same compound, the EC50 in the test with L1210 is 10 µM; in test [2], over 100 µM; in the test with CCRF-CEM it was over 100 µM; in the test with P388, over 100 µM.

Consider `Cc1cn([C@H]2C[C@H](CF)[C@@H](CO)O2)c(=O)[nH]c1=O`, for which the inhibition was 85.2% in test [1], 5.4% in test [3] and 4% in [4]. Also, the EC50 (with L1210; in test [2]; with CCRF-CEM; in the test with P388) was over 100 µM each time. In addition, the inhibition entry with MT2 [6] was “inactive”.

Regarding `Cc1cn([C@@H]2O[C@H](CO)[C@@H](CO)[C@H]2O)c(=O)[nH]c1=O`, the inhibition in test [1] amounted to 2.6%; in test [3], 3%; in test [4] it was 0%. For the same compound, the EC50 (in the test with L1210; in test [2]; with CCRF-CEM; in the test on P388) was over 100 µM in each case.

Consider `Cc1cn([C@@H]2O[C@H](CO)[C@@H](CN=[N+]=[N-])[C@H]2O)c(=O)[nH]c1=O`, for which the inhibition result with MT2 [5] is “inactive”. The EC50 (with L1210; in [2]; with CCRF-CEM; in the test with P388) was over 100 µM throughout.

Compound `Cc1cn([C@@H]2O[C@H](CO)[C@@H](O)[C@@H]2O)c(=O)[nH]c1=O` came in with an inhibition in [3] of 5%.

Turning to `Cc1cn([C@H]2C[C@H](CO)[C@@H](CO)O2)c(=O)[nH]c1=O`, the values for the inhibition in test [1], in test [3] and in test [4] were 59.1%, 3% and 0%, respectively. In addition, the EC50 with L1210 came out at 50 µM; in [2], 10 µM; in the test on CCRF-CEM, 1 µM; with P388 it was 5 µM.

For `Cc1cn([C@@H]2O[C@H](CO)[C@@H](CF)[C@H]2O)c(=O)[nH]c1=O`, the inhibition in test [1] is 7%; in test [3], 2.5%; in [4], 4.9%. Moreover, the EC50 (with L1210; in test [2]; in the test with CCRF-CEM; with P388) was over 100 µM in each case. For the same compound, in the test on MT2 [6], the inhibition result is “inactive”.

Regarding `Cc1cn([C@@H]2O[C@H](CO)[C@@H](CF)[C@@H]2O)c(=O)[nH]c1=O`, the inhibition entry in the test on MT2 [5] was “inactive”. The results for the inhibition in [1], in test [3] and in test [4] were 13.8%, 7.1% and 10.9%, respectively. For the same compound, the EC50 (in the test on L1210; in test [2]; in the test with CCRF-CEM; in the test with P388) was over 100 µM in each case.

With `Cc1cn([C@H]2C[C@H](CN=[N+]=[N-])[C@@H](CO)O2)c(=O)[nH]c1=O`, in the test with MT2 [5], the inhibition result is “inactive”. For the same compound, the EC50 (with L1210; in test [2]; in the test on CCRF-CEM; with P388) was over 100 µM throughout.
